High-throughput results from PubChem BioAssay.
TRPC4 PAM: positive allosteric modulators of TRPC4, primary screen, cell-based, mouse TRPC4beta, HEK293 mu-opioid, Fluo-4 calcium | Short transient receptor potential channel 4 (Mus musculus), Q9QUQ5 | DAMGO EC20, Fluo-4 Ca2+ flux; active compounds read high | B-score at 10 µM | 310,000 tested, 0.42% active | AID 2227, 2009;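 active means B-score of calcium response area above 5 SD of library B-scores, with initial fluorescence ratio within 5 SD of library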;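 further: B-score of integrated fluorescence ratio over time as area under calcium response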
TRPC4 block: inhibitors of mouse TRPC4 channel, primary screen, Fluo4 calcium, HEK293 TRPC4beta/mu-opioid cells; DAMGO-evoked Fluo4 calcium flux; active compounds read low; B-score at 10 µM; 300,000 tested, 0.39% active; AID 2247, 2010;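 active means B-score over 3 SD under the library average, no early fluorescence shift, positive overall ratio signal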
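Assay system: TRPC4beta/mu-opioid receptor HEK293 cell line; compound dosing: single concentration per test compound; detection: Fluo4 Ca2+ flux fluorescence; evaluation: per-well B score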
TRPC6 inhibitor: mouse TRPC6 channel inhibitors, primary screen, cell-based, HEK293, membrane potential dye; ACh-evoked depolarization; active compounds read low; B-score at 10 µM; 310,000 tested, 1.1% active; AID 2553, 2010;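 active means B-score under library mean minus 3 SD, initial fluorescence not abnormally high, positive integrated signal ratio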;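 further: B-score derived from integrated fluorescence ratio over the kinetic read; more negative B-score means stronger inhibition of depolarization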
Target sequence (Q61143 whole entry, looked up): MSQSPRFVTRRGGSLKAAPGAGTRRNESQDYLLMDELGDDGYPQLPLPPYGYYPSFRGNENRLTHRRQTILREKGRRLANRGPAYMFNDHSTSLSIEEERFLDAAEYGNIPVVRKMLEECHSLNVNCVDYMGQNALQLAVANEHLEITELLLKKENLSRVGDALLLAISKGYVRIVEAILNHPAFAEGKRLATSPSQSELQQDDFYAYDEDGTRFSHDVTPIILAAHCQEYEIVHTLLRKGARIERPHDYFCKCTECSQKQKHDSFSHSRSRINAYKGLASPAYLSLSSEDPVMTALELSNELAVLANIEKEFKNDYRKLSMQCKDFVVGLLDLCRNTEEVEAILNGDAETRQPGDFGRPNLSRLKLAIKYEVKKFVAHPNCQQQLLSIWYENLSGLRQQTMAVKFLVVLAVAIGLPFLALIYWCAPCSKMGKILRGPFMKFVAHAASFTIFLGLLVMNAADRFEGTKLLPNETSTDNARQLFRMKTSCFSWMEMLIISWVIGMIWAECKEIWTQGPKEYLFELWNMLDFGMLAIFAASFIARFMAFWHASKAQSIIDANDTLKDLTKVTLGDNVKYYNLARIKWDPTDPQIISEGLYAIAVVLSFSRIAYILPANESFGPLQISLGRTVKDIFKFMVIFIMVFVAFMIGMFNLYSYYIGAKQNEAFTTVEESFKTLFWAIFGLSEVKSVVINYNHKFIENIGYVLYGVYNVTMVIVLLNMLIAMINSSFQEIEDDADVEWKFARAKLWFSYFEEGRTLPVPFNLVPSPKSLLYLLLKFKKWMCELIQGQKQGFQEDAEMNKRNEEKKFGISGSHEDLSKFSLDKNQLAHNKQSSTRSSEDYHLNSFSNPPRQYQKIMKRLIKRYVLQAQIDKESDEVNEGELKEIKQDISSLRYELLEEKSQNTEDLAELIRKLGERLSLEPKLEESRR
TRPC6 activator: mouse TRPC6 channel activators, primary screen, cell-based, HEK293, membrane potential dye | B-score at 10 µM | 310,000 tested, 0.13% active | HEK293-TRPC6 membrane potential dye fluorescence; active compounds read high | Short transient receptor potential channel 6 (Mus musculus), Q61143;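 active means B-score of the integrated fluorescence ratio above library mean plus 3 SD, and starting fluorescence ratio within library mean plus 5 SD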;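 further: higher score means more depolarization so channel activation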
TRPC4 agonist: activators of mouse TRPC4 channel, primary screen, Fluo4 calcium, HEK293 TRPC4beta/mu-opioid cells; Short transient receptor potential channel 4 (Mus musculus), Q9QUQ5; B-score at 10 µM; Fluo4 calcium fluorescence; active compounds read high; 310,000 tested, 0.49% active;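 active means B-score above 5 SD of library B-scores, and initial fluorescence ratio not above library mean plus 5 SD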;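 further: positive B-score marks a calcium rise read as TRPC4 activation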
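Material: HEK293 stable line with TRPC4beta plus mu-opioid receptor; technique: Fluo4 calcium-sensitive dye fluorescence, kinetic, 1 Hz baseline; timing: Fluo4 dye loading 45 min at room temperature, 110 s recording; controls: assay buffer as low control, maximal DAMGO as high control; read-out: integrated baseline-normalised fluorescence ratio, converted to per-well B score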
TRPC4 sel inh 2: second check of whether TRPC6 inhibitors also affect mouse TRPC4; 920 tested, 42% active; HEK293 TRPC4/MOR, membrane potential dye fluorescence; channel activated by saturating DAMGO dose; inhibition, % at 10 µM; shares compounds with TRPC6 inhibitor;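 active means compounds whose fluorescence signal differed from control wells by over 3 SD, either direction, in both duplicate plates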
TRPC4 spec: mouse TRPC4 modulation by TRPC6 hits, confirmation, selectivity assay for TRPC6 inhibitor project, cell-based, HEK293 TRPC4/mu-opioid, membrane potential dye. membrane potential fluorescence. 920 tested, 61% active. shares compounds with TRPC6 inhibitor. activity change, negative = inhibition, % at 10 µM. AID 2777, 2010;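 active means rise or fall in signal beyond 3 SD of buffer-only wells in both replicate plates, either sign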;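 further: integrated kinetic ratio of fluorescence range over baseline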
HEK293 MPD ctr 2-1: nonspecific membrane potential effects, parental HEK293, confirmation, counter-screen for TRPC6 inhibitor project, cell-based, second counter screen | shares compounds with TRPC6 inhibitor | parental HEK293 membrane potential dye fluorescence; maximal acetylcholine challenge after compound addition | signal change vs control, % at 10 µM | 920 tested, 31% active | AID 2779, 2010;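 active means membrane potential signal moving either way by over 3 SD of the maximum-effect control, in both duplicate plates, meaning non-specific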
HEK293 MPD ctr-1: membrane potential modulation in parental HEK293, confirmation, counter-screen for TRPC6 inhibitor project, cell-based; shares compounds with TRPC6 inhibitor; membrane potential signal change, % at 10 µM; 920 tested, 60% active; parental HEK293 membrane potential dye fluorescence;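 active means membrane potential signal shifting up or down by more than 3 SD of buffer-only wells, on both duplicate plates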
HEK293 MPD ctr-2: parental HEK293 membrane potential modulation, confirmation, counter-screen for TRPC6 modulator project, cell-based. shares compounds with TRPC6 inhibitor. membrane potential dye fluorescence. membrane potential signal change, % at 10 µM. 2,400 tested, 51% active;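 active means membrane potential signal moves up or down beyond 5 SD from buffer-only wells, on both duplicate plates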
HEK293 MPD ctr 2-2: second counter-screen for TRPC6 modulators: effect in parental HEK293 cells; 2,400 tested, 14% active; shares compounds with TRPC6 inhibitor; membrane potential dye fluorescence; after compound, maximal acetylcholine stimulation; AID 488926; inhibition, % at 10 µM;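 active means membrane potential signal drops by more than 5 SD from the mean control signal, in both duplicate plates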;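 further: plate controls were acetylcholine ECmax control wells for no effect and buffer only wells for full effect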
TRPC4 ctr mod: TRPC4 modulation by TRPC6 hit compounds, confirmation, selectivity assay for TRPC6 modulator project, cell-based, HEK293 TRPC4/mu-opioid, membrane potential dye, mouse; 2,400 tested, 69% active; shares compounds with TRPC6 inhibitor; membrane potential fluorescence; percent change from control (negative = decrease, positive = increase), % at 10 µM;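 active means membrane potential signal moved up or down beyond 5 SD of buffer control wells, in both duplicate plates, actives on both sides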;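 further: plate controls were assay buffer wells for no effect and DAMGO maximal-effect wells for full effect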
TRPC4/MOR inh 2: second check of whether TRPC6 modulators also affect mouse TRPC4; inhibition, % at 10 µM; HEK293 TRPC4/mu-opioid, membrane potential dye fluorescence; stimulated with maximal-effect DAMGO; shares compounds with TRPC6 inhibitor; 2,400 tested, 55% active;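 active means drop in membrane potential signal beyond 5 SD of the control wells in both duplicate plates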;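 further: TRPC4 counter screen for TRPC6 hits run under conditions tuned for TRPC6 not TRPC4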
TRPC6 block conf: mouse TRPC6 channel inhibitors, confirmation, HEK293 cells, membrane potential dye, duplicate; 3,300 tested, 43% active; inhibition, % at 10 µM; shares compounds with TRPC6 inhibitor; ACh-evoked depolarization;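 active means fluorescence ratio falls more than 5 SD below the full-stimulation control mean, in both duplicate runs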;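 further: integrated fluorescence ratio of peak minus minimum over baseline after agonist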
TRPC6 act confirm: mouse TRPC6 channel activators, confirmation, HEK293 cells, membrane potential dye, duplicate; HEK293-TRPC6 membrane potential dye fluorescence, FDSS; shares compounds with TRPC6 inhibitor; AID 488961, 2010; 2,800 tested, 11% active; activation, % at 10 µM;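 active means ratio signal rise beyond 5 SD above unstimulated control wells' mean, seen in both duplicate runs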;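 further: plate controls were buffer EC0 wells for no effect and acetylcholine ECmax response for full effect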
Starred values were filed as active, the others as inactive; i = inactive; · = no result given. Hits are enriched below; roughly 2.3% of the tested compounds scored in any of these assays.

SMILES	TRPC4 PAM	TRPC4 block	TRPC6 inhibitor	TRPC6 activator	TRPC4 agonist	HEK293 MPD ctr-2	HEK293 MPD ctr 2-2	TRPC4 ctr mod	TRPC4/MOR inh 2	TRPC6 block conf	others
Cc1ccc(NC(=O)C(C)OC(=O)c2ccc(NC(=O)CC#N)cc2)cc1S(=O)(=O)N1CCOCC1 (stereo not given)	i	i	i	i	i	·	·	·	·	·
CCN(CC)C(=O)C1CCCN(C(=O)CCn2nnnc2CN2CCOCC2)C1 (stereo not given)	i	i	i	i	i	·	·	·	·	·
c1ccc(C[n+]2cccc3c4ccccc4ccc32)cc1	i	i	-9.7*	i	i	-274%*	71%*	-46%*	64%*	68%*	TRPC6 act confirm=i
CN1CCCN=C1COC(=O)C(O)(c1ccccc1)C1CCCCC1 (stereo not given)	i	i	-7*	i	i	·	·	·	·	91%*	TRPC4 sel inh 2=i;TRPC4 spec=0.2%*;HEK293 MPD ctr 2-1=36%*;HEK293 MPD ctr-1=i;TRPC6 act confirm=i
NC(=O)CC(NC(=O)c1ccc(Br)cc1)c1ccc(NC2CCCCCCC2)c([N+](=O)[O-])c1 (stereo not given)	i	i	i	i	i	·	·	·	·	·
CC[N+](C)(CC)CCOC(=O)C(O)(c1ccccc1)C1CCCCC1 (stereo not given)	i	i	-8.9*	i	i	·	·	·	·	83%*	TRPC4 sel inh 2=i;TRPC4 spec=i;HEK293 MPD ctr 2-1=-33%*;HEK293 MPD ctr-1=i;TRPC6 act confirm=i
O=C(CSc1nc2c(c(=O)n1-c1ccc(Br)cc1)SCC2)NCC1CCCO1 (stereo not given)	i	i	-5*	i	i	108%*	i	25%*	32%*	51%*
CCCn1c(N)c(N(CCOC)C(=O)COC(=O)CSc2cc(C)c3ccccc3n2)c(=O)[nH]c1=O	i	i	i	i	i	·	·	·	·	·
COc1cc2c(cc1OC)C(c1ccc(Cl)cc1)=NCC2	i	i	-6.2*	i	i	-275%*	i	-40%*	52%*	44%*	TRPC6 act confirm=i
CCCNC(=O)C1=C(C)C(=O)OC12CCC(C)CC2 (stereo not given)	i	i	i	i	i	·	·	·	·	·
